Activity calls are given as the source filed them.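 The calls were made as follows: active = EC50 for reversing nicotinamide-shortened yeast lifespan at or below a set limit; inactive = EC50 above that limit.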
Tested on: S. cerevisiae DeaD BB579, nicotinamide rescue growth, OD615 48 h
Experiment: rescue of nicotinamide-suppressed growth of yeast BB579, dose response, yeast lifespan extension project, S. cerevisiae (AID 809)
Procedure, shortened: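 Assay system: Saccharomyces cerevisiae DeaD strain BB579, log-phase cells; Medium: CSMM-D glucose restrictive medium; Dosing: compounds from 0.078 to 10 µM final, 0.5% DMSO; Times: 4 h pre-incubation, 48 h exposure at 30 °C; Technique: optical density at 615 nm (absorbance); Evaluation: culture saturation density reflecting mother-cell replicative lifespan.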

SMILES: O=c1cc(-c2ccccc2Cl)oc2ccc([N+](=O)[O-])c(O)c12
- EC50: 7.35 µM

SMILES: COc1ccc(NCc2nc3ccccc3n2CCOc2ccccc2)cc1
- EC50: 5.29 µM

SMILES: C[C@]12CC[C@@H]3c4ccc(O)cc4CC[C@H]3[C@@H]1CC[C@@H]2OC(=O)CCC(=O)O
- EC50: 5.42 µM

SMILES: COc1ccc(NC(=O)/C(Cl)=C(/Cl)S(=O)Cc2ccc(C)cc2)cn1 (stereo not drawn)
- EC50: > 10 µM (inactive)

SMILES: CCc1cc2c(=O)c(Oc3ccccc3)c(C)oc2cc1O
- EC50: > 10 µM (inactive)

SMILES: COc1ccc(NC(=S)N2CCN(CCN=CC3=C(O)CC(c4ccccc4)CC3=O)CC2)cc1 (stereo not drawn)
- EC50: 7.32 µM

SMILES: O=C(COc1ccc([N+](=O)[O-])cc1)N(Cc1ccccc1)Cc1ccccc1
- EC50: > 10 µM (inactive)

SMILES: COC(=O)c1cc(=O)n(-c2ccccc2)c(=Nc2ccccc2)s1
- EC50: > 10 µM (inactive)

SMILES: CCCCn1c(=O)c2c(O)cc(=O)oc2c2ccccc21
- EC50: 5.94 µM

SMILES: Cn1c(SCC(=O)N2CCCc3ccccc32)nnc1-c1c[nH]c2ccccc12
- EC50: > 10 µM (inactive)

SMILES: CCCCSc1[nH]c(=O)c(C(=O)OCC)cc1C#N
- EC50: 6.45 µM

SMILES: CC(c1ccco1)N(C(=O)c1ccccc1NS(=O)(=O)c1cc([N+](=O)[O-])ccc1Cl)c1ccccn1 (stereo not drawn)
- EC50: 9.17 µM

SMILES: Cc1ccc(N/C(C(Cl)=C(Cl)Cl)=C(/Cl)[N+](=O)[O-])c(C)c1
- EC50: 8.68 µM

SMILES: CCCCC(=O)Nc1ccc(C(=O)NNC(=S)NC(=O)c2cccs2)cc1
- EC50: 8.39 µM

SMILES: Cc1ccc(/C=C2/C(=O)NC(=O)N(CCc3ccc(F)cc3)C2=O)o1
- EC50: > 10 µM (inactive)

SMILES: CN1CCN(C(=S)Nc2cc([N+](=O)[O-])ccc2Cl)CC1
- EC50: > 10 µM (inactive)

SMILES: CSc1ccc(S(=O)(=O)NCc2ccc(Cl)cc2Cl)cc1
- EC50: > 10 µM (inactive)

SMILES: Cc1cc(C)n(-c2ccc(OCC(=O)O)nn2)n1
- EC50: > 10 µM (inactive)

SMILES: Cc1ccccc1OC(=O)n1c(=S)oc2cc(Cl)ccc21
- EC50: 6.59 µM

SMILES: COC(=O)C1=C(N)OC2=C(C(=O)CC(C)(C)C2)C1c1cccs1 (stereo not drawn)
- EC50: 8.93 µM

SMILES: CC(=O)Oc1ccccc1N1C(=O)c2ccc(C(=O)O)cc2C1=O
- EC50: > 10 µM (inactive)

SMILES: CCOC(=O)C1=C(C)Nc2nc(=S)[nH]n2C1c1ccc(Cl)cc1 (stereo not drawn)
- EC50: 5.46 µM

SMILES: CCCN1C(=O)/C(=C/c2ccncc2)SC1=S
- EC50: 6.93 µM

SMILES: CCOC(=O)c1ccc2c(c1)n(CCO)c(C)[n+]2CC
- EC50: > 10 µM (inactive)

SMILES: O=C(Nc1ccc(Br)cn1)c1cccc(-c2cc3ccccc3oc2=O)c1
- EC50: > 10 µM (inactive)

SMILES: CCN(CCO)C(=O)C12CCC(C)(C(=O)C1)C2(C)C (stereo not drawn)
- EC50: > 10 µM (inactive)

SMILES: CN(C)CC(C(=O)c1ccccc1)c1ccccc1 (stereo not drawn)
- EC50: 6.36 µM

SMILES: c1ccc(-c2c(-c3ccccc3)n(Cc3ccco3)c3ncnc(NCCCn4ccnc4)c23)cc1
- EC50: 1.98 µM

SMILES: COc1ccc(N(C)C(=S)Nc2ccc3nc(C)c(C)nc3c2)cc1
- EC50: > 10 µM (inactive)

SMILES: CS(=O)(=O)Oc1ccc(Br)cc1/C=C1/N=C(c2ccco2)OC1=O
- EC50: > 10 µM (inactive)

SMILES: O=C(CSc1nc2ccccc2o1)c1cc2ccccc2oc1=O
- EC50: > 10 µM (inactive)

SMILES: CCn1c(/C=N/c2nc3ccccc3n2C)nc2ccccc21
- EC50: > 10 µM (inactive)

SMILES: COCCCNc1c2c3c(cccc3[nH]c1=O)C(=O)c1ccccc1-2
- EC50: 7.85 µM

SMILES: Cc1[nH]nc2nc3c(c(OC(=O)c4ccccc4)c12)c(=O)n(C)c(=O)n3C
- EC50: 1.75 µM

SMILES: O=c1c2c3c(sc2ncn1/N=C/c1ccc([N+](=O)[O-])o1)CCCC3
- EC50: > 10 µM (inactive)

SMILES: Cc1ccc(-c2nc3ccc(Cl)cc3n2OC(=O)N(C)C)cc1
- EC50: > 10 µM (inactive)

SMILES: CCCC(=O)C1C(=O)CC(CC(C)SCC)CC1=O (stereo not drawn)
- EC50: 2.33 µM

SMILES: CCCCC(CC)Cn1c2nc3ccccc3nc2c2c(=N)oc(C)nc21 (stereo not drawn)
- EC50: > 10 µM (inactive)

SMILES: O=C1c2ccccc2NC(c2cnc3ccccc3n2)N1O (stereo not drawn)
- EC50: 1.42 µM

SMILES: COc1cc(OC)cc(-c2nc3ccccc3c(=O)n2OC(=O)c2ccccc2C)c1
- EC50: > 10 µM (inactive)

SMILES: O=c1c2[nH]c3ccccc3c2ncn1Cc1ccco1
- EC50: > 10 µM (inactive)

SMILES: COc1ccccc1CNC(=O)C(CCSC)NS(=O)(=O)c1ccc2c(c1)oc(=O)n2C (stereo not drawn)
- EC50: > 10 µM (inactive)

SMILES: O=C(c1c[nH]c(C(=O)C(Cl)(Cl)Cl)c1)c1ccccc1Cl
- EC50: 8.53 µM

SMILES: NC(=S)N/N=C/c1coc2cc(Cl)ccc2c1=O
- EC50: 4.87 µM

SMILES: CCCCCC(=O)N1CCN(CCN=CC2=C(O)CC(c3ccc(OC)c(OC)c3)CC2=O)CC1 (stereo not drawn)
- EC50: > 10 µM (inactive)

SMILES: CCOc1ccc(NCc2nc3ccccc3n2CCOc2ccccc2)cc1
- EC50: 3.28 µM

SMILES: Cc1cc(NS(=O)(=O)c2ccc(CC(C)C)cc2)no1
- EC50: 6.25 µM

SMILES: Cc1nc2c(=O)n(C)c(=O)n(C)c2nc1Cl
- EC50: 1.72 µM

SMILES: O=C(Nc1nc2ccccc2n1CCN1CCOCC1)c1cn(-c2ccccc2)nc1-c1ccccc1
- EC50: > 10 µM (inactive)

SMILES: CCN1CCCC1CNC(=O)COc1cc(=O)n(C)c2ccccc12 (stereo not drawn)
- EC50: > 10 µM (inactive)

SMILES: O=Cc1cccn1-c1sc2c(c1C(=O)O)CCCC2
- EC50: > 10 µM (inactive)

SMILES: O=C(Nc1scc(-c2ccc(F)cc2)c1C(=O)O)c1ccco1
- EC50: 3.15 µM

SMILES: CS(=O)(=O)c1nc(-c2cccs2)cc(C(F)(F)F)n1
- EC50: 3.91 µM

SMILES: COc1cc(C(C[N+](=O)[O-])c2c(-c3ccccc3)cc3ccccn23)cc(OC)c1OC (stereo not drawn)
- EC50: > 10 µM (inactive)

SMILES: CCCCC(=Nc1ccc(N)cc1)C1=C(O)C(C(=O)OC)C(C)(C)CC1=O (stereo not drawn)
- EC50: 5.51 µM

SMILES: CCCC[n+]1c(-c2ccc(Cl)cc2Cl)csc1Nc1ccccc1
- EC50: > 10 µM (inactive)

SMILES: COc1ccc2c(=O)c3c(=O)n(Cc4ccco4)c(-c4ccc(C)cc4)nc3oc2c1
- EC50: 6.81 µM

SMILES: COc1ccc(C(=O)Nc2ccc(OCc3ccccc3)cc2)cc1[N+](=O)[O-]
- EC50: > 10 µM (inactive)

SMILES: Cc1ccc(NC(=O)Nc2nc(-c3ccc(C)s3)cs2)cc1
- EC50: > 10 µM (inactive)

SMILES: Cc1cc(C)cc(CC2CC(=O)N(c3ccc(Cl)cn3)C2=O)c1 (stereo not drawn)
- EC50: > 10 µM (inactive)

SMILES: CC(=O)Nc1ccc(C(=O)CSc2nnc(-c3ccc(O)cc3)n2CC2CCCO2)cc1 (stereo not drawn)
- EC50: > 10 µM (inactive)

SMILES: Cc1nonc1NC(=O)CSc1nc(C2CCCCC2)nc2ccccc12
- EC50: > 10 µM (inactive)

SMILES: Cc1ccc(N(C(=O)CS(=O)CC(=O)Nc2ccc(F)cc2)C(C(=O)NC2CCCCC2)c2ccco2)cc1 (stereo not drawn)
- EC50: > 10 µM (inactive)

SMILES: O=C(NNC1=Nc2cccc3cccc1c23)c1ccccc1Br
- EC50: > 10 µM (inactive)

SMILES: CCCCCC1CC1C(=O)N/N=C/c1ccc(N(C)C)cc1 (stereo not drawn)
- EC50: > 10 µM (inactive)

SMILES: CCCCNC(=O)/C(C#N)=C/c1cccnc1
- EC50: 9.27 µM

SMILES: COc1ccc2c(=O)c3c(=O)n(Cc4ccco4)c(-c4ccco4)nc3oc2c1
- EC50: 9.69 µM

SMILES: CCOC(=O)CC1=NN(c2ccccc2)C(=O)/C1=C\c1ccc(OC)cc1OC
- EC50: 8.5 µM

SMILES: Cc1nc(SC(C)C)[nH]c(=O)c1Cc1ccccc1
- EC50: > 10 µM (inactive)

SMILES: Cc1cc(N=Cc2c(O)ccc3ccccc23)no1
- EC50: 5.54 µM

SMILES: COc1ccccc1CN(Cc1nc2ccccc2c(=O)[nH]1)C(=O)Nc1cccc(C)c1
- EC50: > 10 µM (inactive)

SMILES: CCn1c(=O)c2c(O)cc(=O)oc2c2ccccc21
- EC50: < 0.078 µM

SMILES: O=C(NC(=S)NNS(=O)(=O)c1ccccc1)c1ccc([N+](=O)[O-])cc1
- EC50: > 10 µM (inactive)

SMILES: O=C(Oc1ccc([N+](=O)[O-])cc1)c1ccc2ccccc2n1
- EC50: > 10 µM (inactive)

SMILES: O=[N+]([O-])c1cc2oc3c(c2c(C=NCc2ccncc2)c1O)CCCC3
- EC50: 1.2 µM

SMILES: CCNCCNC(=O)c1c(O)c2cccc3c2n(c1=O)CCC3
- EC50: 6.32 µM

SMILES: C/C(=N\NC(=O)c1cccnc1)c1c(O)cc(C)oc1=O
- EC50: > 10 µM (inactive)

SMILES: O=c1c2ccccc2nc(-c2ccc(Cl)c(Cl)c2)n1O
- EC50: > 10 µM (inactive)

SMILES: CN1C/C(=C/c2cccnc2)C(=O)/C(=C/c2cccnc2)C1
- EC50: > 10 µM (inactive)

SMILES: Oc1ccc2ccccc2c1C=Nc1ccccc1-c1nc2ccccc2[nH]1
- EC50: > 10 µM (inactive)

SMILES: COc1ccc(CN2CCN(C(=O)COc3cccc(C)c3)CC2)c(OC)c1
- EC50: > 10 µM (inactive)

SMILES: Cc1ccc(C(=O)/C=C\C(=O)c2ccc(C)cc2)cc1
- EC50: 9.15 µM

SMILES: O=C(CCN1CCCCCC1)Nc1ccc(F)cc1
- EC50: > 10 µM (inactive)

SMILES: CC(=Nc1ccc2c(c1)nc(CO)n2C)C1=C(O)CC(C)(C)CC1=O
- EC50: > 10 µM (inactive)

SMILES: Cc1cccc(N2C(=O)/C(=C\c3ccc(OC(F)F)cc3)c3ccccc3C2=O)c1
- EC50: > 10 µM (inactive)

SMILES: COc1ccc(CCN2C(=O)C(O)=C(C(=O)c3ccco3)C2c2cccs2)cc1OC (stereo not drawn)
- EC50: 8.94 µM

SMILES: COc1ccc(O)c(C(=O)c2cc(C#N)c(=O)n(CC3CCCO3)c2)c1 (stereo not drawn)
- EC50: 8.21 µM

SMILES: COC(=O)CSc1ncccc1-c1nc2ccccc2[nH]1
- EC50: > 10 µM (inactive)

SMILES: CC1=CN2C(=N)/C(=C/c3ccc([N+](=O)[O-])o3)C(=O)N=C2S1
- EC50: 6.69 µM

SMILES: O=c1c(Cl)c(NCCCO)cnn1-c1nc2ccccc2[nH]1
- EC50: 7.65 µM

SMILES: CCOC(=O)CCCNC(=O)COc1ccccc1C#N
- EC50: > 10 µM (inactive)

SMILES: O=C(NCCc1ccccn1)C(F)(F)C(F)(F)C(F)(F)C(F)(F)C(F)(F)C(F)(F)C(F)(F)C(F)F
- EC50: > 10 µM (inactive)

SMILES: CCCCC1C(=O)CC[C@H]2[C@@H]1CC(=O)[C@@H]2C/C=C\CCCC(=O)O (stereo partly drawn)
- EC50: 8.1 µM

SMILES: CCOC(=O)C1Cc2cc3c(cc2C1=O)CC(C(=O)OCC)C3=O (stereo not drawn)
- EC50: 5.89 µM

SMILES: O=C1c2ccccc2C(=O)N1OCc1ccccc1
- EC50: > 10 µM (inactive)

SMILES: O=S(=O)(ON(c1ccccc1)S(=O)(=O)c1ccccc1)c1ccccc1
- EC50: > 10 µM (inactive)

SMILES: CC(=O)Oc1oc(-c2ccccc2)nc1C=Nc1ccccc1
- EC50: 5.95 µM

SMILES: Cc1ccc(C(C2=C(O)CC(C)(C)CC2=O)C2C(=O)CC(C)(C)CC2=O)o1 (stereo not drawn)
- EC50: 6.35 µM

SMILES: CCc1c(C)c(C#N)c2nc3ccccc3n2c1Cl
- EC50: > 10 µM (inactive)

SMILES: Cc1ccc(-c2ccc(/C=C3\C(=O)ON=C3c3ccccc3)o2)c([N+](=O)[O-])c1
- EC50: 6.93 µM

SMILES: COc1ccccc1-c1c(C)oc2cc(OC(=O)c3ccco3)ccc2c1=O
- EC50: > 10 µM (inactive)

SMILES: COc1cc(OC)cc(-c2nc3ccccc3c(=O)n2OC(=O)c2ccc(Br)cc2)c1
- EC50: 6.14 µM

SMILES: Cc1ccc(NC(=O)CN2CCN(CCN=CC3=C(O)CC(c4ccccc4)CC3=O)CC2)cc1 (stereo not drawn)
- EC50: 9.58 µM
